{"data": "Assay results of several laboratories", "Tumor necrosis factor receptor superfamily member 9": "Tumor necrosis factor receptor superfamily member 9 (Homo sapiens, UniProt Q07011)", "note": "Lines come from different studies, so protocols differ."}
{"SMILES": "CCCC[C@@H]1NC(=O)[C@H](Cc2ccc(O)cc2)NC(=O)[C@@H]2CCCN2C(=O)[C@H](CC(=O)O)NC(=O)[C@H](C)NC(=O)[C@H](Cc2ccccc2)NC(=O)[C@@H]2CSCCC(=O)N3CN(CN(C3)C(=O)CCSC[C@@H](C(=O)N[C@@H](C)C(N)=O)NC1=O)C(=O)CCSC[C@H](NC(C)=O)C(=O)N[C@@H](CC(C)(C)C)C(=O)N1CCC[C@H]1C(=O)N[C@@H](CCC(=O)O)C(=O)N[C@H](CCCCNC(=O)CCc1cn(CCOCCOCCOCCOCCOCCC(=O)N[C@H]3CSCCC(=O)N4CN5CN(C4)C(=O)CCSC[C@H](NC(=O)[C@@H](CC(=O)O)NC(=O)[C@H](Cc4cccc6ccccc46)NC(=O)[C@@H]4CCCN4C3=O)C(=O)N[C@@H](CCSC)C(=O)N[C@@H](CCCCNC(=N)N)C(=O)N[C@@H](CC(=O)O)C(=O)N[C@@H](Cc3c[nH]c4ccccc34)C(=O)N[C@@H](CO)C(=O)N[C@@H]([C@@H](C)O)C(=O)N3CCC[C@H]3C(=O)N3C[C@H](O)C[C@H]3C(=O)N[C@@H](Cc3c[nH]c4ccccc34)C(=O)N[C@H](C(N)=O)CSCCC5=O)nn1)C(=O)N1CCC[C@H]1C(=O)N[C@@H](Cc1ccc(O)cc1)C(=O)N2", "target": "Tumor necrosis factor receptor superfamily member 9", "read-out": "binding", "technique": "SPR", "quantity": "Kd", "value": "3.4 nM"}
{"SMILES": "Cc1ccc(C)c(OCCCC(C)(C)C(=O)O)c1", "target": "Peroxisome proliferator-activated receptor alpha (PPARA, Homo sapiens, UniProt Q07869)", "read-out": "reporter gene", "action": "agonist", "technique": "luciferase", "quantity": "EC50", "value": "201000 nM"}
{"SMILES": "Cc1cnc(-c2ccc(-c3ccc(NC(=O)Nc4c(F)cc(F)cc4F)cc3F)c3c2C(=O)NC3)[nH]1", "target": "Serine/threonine-protein kinase 4 (STK4, Homo sapiens, UniProt Q13043)", "read-out": "binding", "technique": "competition with immobilised ligand", "quantity": "Kd", "value": "1.3 nM"}
{"SMILES": "c1cncc(-c2cccc(Nc3nccc(NC4CCCCC4)n3)c2)c1", "target": "Tyrosine-protein kinase JAK3, JH1 (JAK3, Homo sapiens, UniProt P52333)", "read-out": "binding", "technique": "competition with immobilised ligand", "quantity": "Kd", "value": "1300 nM"}
{"SMILES": "CC/C=C\\C/C=C\\C/C=C\\C/C=C\\C/C=C\\C/C=C\\CCC(=O)O", "target": "Nuclear receptor subfamily 4 group A member 2 (Homo sapiens, UniProt P43354)", "read-out": "binding", "quantity": "Kd", "value": "30000 nM"}
{"SMILES": "CNC(=O)c1cc2c(Oc3ccc(NC(=O)C4(C(=O)Nc5ccc(F)cc5)CC4)cc3)ccnc2cc1OC", "target": "Macrophage colony-stimulating factor 1 receptor (CSF1R, Homo sapiens, UniProt P07333)", "read-out": "enzyme activity", "action": "inhibitor", "technique": "radiometric", "quantity": "IC50", "value": "11 nM"}
{"SMILES": "CC(C)C[C@H](NC(=O)[C@H](Cc1ccccc1)NC(=O)[C@H](Cc1ccc(O)cc1)NC(=O)CNC(=O)[C@H](CCCNC(=N)N)NC(=O)[C@H](CO)NC(=O)[C@H](CCC(N)=O)NC(=O)[C@H](CO)NC(=O)[C@H](C)NC(=O)[C@H](Cc1ccccc1)NC(=O)[C@@H]1CCCN1C(=O)[C@H](CO)NC(=O)[C@H](CCC(N)=O)NC(=O)[C@H](Cc1ccccc1)NC(=O)[C@H](CCC(=O)O)NC(=O)[C@H](CCC(=O)O)NC(=O)[C@H](CC(=O)O)NC(=O)[C@@H](NC(=O)[C@H](CCCNC(=N)N)NC(=O)[C@@H](N)Cc1ccccc1)C(C)C)C(=O)N[C@@H](Cc1ccccc1)C(=O)N[C@@H](CCCNC(=N)N)C(=O)N1CCC[C@H]1C(=O)N[C@@H](CCCNC(=N)N)C(=O)N[C@@H](CC(N)=O)C(N)=O", "target": "Neuromedin-U receptor 2 (NMUR2, Homo sapiens, UniProt Q9GZQ4)", "read-out": "inositol phosphate", "action": "agonist", "quantity": "EC50", "value": "0.166 nM"}
{"SMILES": "CCCC[C@@H]1NC(=O)[C@H](Cc2ccc(O)cc2)NC(=O)[C@@H]2CCCN2C(=O)[C@H](CC(=O)O)NC(=O)[C@H](C)NC(=O)[C@H](Cc2ccccc2)NC(=O)[C@@H]2CSCCC(=O)N3CN(CN(C3)C(=O)CCSC[C@@H](C(=O)N[C@@H](C)C(N)=O)NC1=O)C(=O)CCSC[C@H](NC(C)=O)C(=O)N[C@@H](CC(C)(C)C)C(=O)N1CCC[C@H]1C(=O)N[C@@H](CCCCNC(=O)CCc1cn(CC(=O)N[C@H]3CSCCC(=O)N4CN5CN(C4)C(=O)CCSC[C@H](NC(=O)[C@@H](CC(=O)O)NC(=O)[C@H](Cc4cccc6ccccc46)NC(=O)[C@@H]4CCCN4C3=O)C(=O)N[C@@H](CCSC)C(=O)N[C@@H](CCCCNC(=N)N)C(=O)N[C@@H](CC(=O)O)C(=O)N[C@@H](Cc3c[nH]c4ccccc34)C(=O)N[C@@H](CO)C(=O)N[C@@H]([C@@H](C)O)C(=O)N3CCC[C@H]3C(=O)N3C[C@H](O)C[C@H]3C(=O)N[C@@H](Cc3c[nH]c4ccccc34)C(=O)N[C@H](C(N)=O)CSCCC5=O)nn1)C(=O)N[C@H](C)C(=O)N1CCC[C@H]1C(=O)N[C@@H](Cc1ccc(O)cc1)C(=O)N2", "target": "Tumor necrosis factor receptor superfamily member 9", "read-out": "binding", "technique": "SPR", "quantity": "Kd", "value": "12 nM"}
